APJ antag: antagonists of human apelin receptor APJ, primary screen, CHO-K1 cells, beta-arrestin complementation, luminescence; P35414; inhibition, % at 20 µM; hit rate 0.32% among 330,000; AID 2521, 2010;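 active = inhibition above about 40% at 20 µM, limit read from the data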;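 note: cells challenged with 10 nM apelin-13 agonist together with compound; plate controls were apelin-13 plus DMSO wells for no effect and DMSO wells lacking apelin-13 for full effect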
CXCR6 block: CXCR6 receptor inhibitors, primary screen, cell-based, beta-arrestin, luminescence, CHO-K1 PathHunter, 1536-well; hit rate 0.36% among 360,000; C-X-C chemokine receptor type 6 (Homo sapiens), O00574; inhibition, % at 20 µM; in the data active = inhibition above about 34%, passing the limit was not always enough;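 note: antagonist mode with CXCL16 agonist at 10 nM final; 0% = 10 nM CXCL16 with DMSO and 100% = unstimulated wells without agonist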
APJ ag: agonists of human apelin receptor APJ, primary screen, CHO-K1 cells, PathHunter beta-arrestin, luminescence; P35414; 0% DMSO wells, 100% apelin; activation, % at 20 µM; hit rate 0.11% among 330,000;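 active = activation more than six SD over the plate average, tested at 20 µM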;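 note: 0% = DMSO alone and 100% = apelin-13 at 10 nM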
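Test system: CHO-K1 APJ beta-arrestin complementation cell line | Compound: Single test compound dose, 20 µM final, 1% DMSO | Incubation: Compound 90 min 25 °C, reagent 1 h | Measured by: beta-gal luminescence | Read-out basis: APJ–arrestin association signal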
CCR6 antagonist: CCR6 receptor antagonists, primary screen, cell-based, CHO-K1, luminescence, beta-arrestin, uHTS | C-C chemokine receptor type 6 (Homo sapiens), P51684 | CHO-K1 CCR6 PathHunter beta-arrestin, CCL20-stimulated | inhibition, % at 20 µM | hit rate 0.49% among 340,000;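 active = compounds whose inhibition of the agonist-driven luminescence signal at 20 µM reaches about 50%, limit read from the data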;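 note: cells stimulated with CCL20 at 14 nM final; plate controls were DMSO with CCL20 for no effect and DMSO without agonist for full effect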
EBI2 antag: EBI2 receptor antagonists, beta-arrestin recruitment, primary screen, cell-based, luminescence, 7a,25-OHC stimulation, uHTS; 7a,25-OHC stimulated; inhibition, % at 5 µM; AID 651636, 2012; hit rate 0.81% among 360,000; G-protein coupled receptor 183 (Homo sapiens), P32249; in the data active = inhibition above about 38%;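 note: enzyme fragment complementation signal reports receptor beta-arrestin coupling in cells; 0% = agonist plus DMSO wells and 100% = wells without agonist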
Target sequence (P32249 whole entry, looked up, the tested form may be a part): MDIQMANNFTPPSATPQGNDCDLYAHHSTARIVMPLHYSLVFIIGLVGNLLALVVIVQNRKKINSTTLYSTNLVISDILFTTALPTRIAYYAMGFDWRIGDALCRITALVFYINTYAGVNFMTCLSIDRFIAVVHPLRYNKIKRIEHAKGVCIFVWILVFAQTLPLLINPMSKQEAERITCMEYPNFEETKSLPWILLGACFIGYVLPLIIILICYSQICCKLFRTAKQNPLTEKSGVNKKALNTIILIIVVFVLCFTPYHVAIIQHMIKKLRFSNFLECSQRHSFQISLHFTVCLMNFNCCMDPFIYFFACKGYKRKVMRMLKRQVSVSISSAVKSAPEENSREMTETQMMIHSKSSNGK
HTR2A ag: mouse Htr2a agonists via beta-arrestin recruitment, primary screen, cell-based, luminescence | 5-hydroxytryptamine receptor 2A (Mus musculus), P35363 | hit rate 0.66% among 360,000 | CHO-K1 mHTR2A beta-arrestin complementation; percent of 30 µM serotonin response | AID 624169, 2012 | activation, % at 7.6 µM;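 active = activation above a run cutoff, the mean activation of all tested compounds plus 3 SD, cut at about 14% in these data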;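 note: 0% = plate median of compound wells and 100% = 30 µM serotonin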
APJ ag conf: agonists of human apelin receptor APJ, confirmation, cell-based, single concentration, CHO-K1, beta-arrestin, luminescence | hit rate 10% among 310 | CHO-K1 APJ PathHunter beta-arrestin | activation, % at 20 µM | shares compounds with APJ ag;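 active = activation above 40%, taking the highest of four retests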;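 note: plate controls were DMSO wells for no effect and apelin-13 at 10 nM for full effect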
APJ antag conf: APJ antagonists blocking beta-arrestin recruitment, confirmation, cell-based, luminescence, single concentration, uHTS hits | antagonist mode | shares compounds with APJ antag | hit rate 66% among 950 | inhibition, % at 20 µM; in the data active = inhibition above about 50%
CXCR6 antag conf: CXCR6 receptor antagonists, confirmation, cell-based, single concentration, beta-arrestin, luminescence; shares compounds with CXCR6 block; CHO-K1 CXCR6 PathHunter beta-arrestin; inhibition, % at 20 µM; hit rate 65% among 700;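 active = mean inhibition over four retests above 40%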;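 note: receptor stimulated with 10 nM CXCL16 agonist; beta-galactosidase fragment complementation upon beta-arrestin recruitment to receptor; plate controls were CXCL16 plus DMSO for no effect and DMSO without CXCL16 for full effect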
* marks the source's active call; other numbers are inactive results; x = no result given. Rows were chosen to be rich in hits. Some 2.2% of all compounds tested hit in one or more screens of this group.

SMILES	APJ antag	CXCR6 block	APJ ag	CCR6 antagonist	EBI2 antag	HTR2A ag	APJ antag conf	others
O=C1C(=O)c2ccccc2-c2ccccc21	-2.7	21.6	37.3*	33.7	-60.2	11.6	x	APJ ag conf=41.6*
CCC(c1nnnn1-c1ccc2c(c1)OCCO2)N1CCC2(CC1)C(=O)NCN2c1ccccc1 (stereo not drawn)	x	25.3	x	x	8.1	-1.9	x
COc1cc(/C=C/[N+](=O)[O-])ccc1OC(=O)c1cccnc1	59.4*	56.6*	4.3	82.3*	-11.3	-1.9	71.5*	CXCR6 antag conf=63.5*
Cc1ccc2c(c1)Oc1ccccc1N=C2	x	-8.5	x	x	-5.7	-6.1	x
CN1[C@@H]2CCC[C@H]1CC(=O)C2	x	1.8	x	-6.1	0.0	-1.3	x
NC(N)=N/N=C/c1ccc(N(c2ccccc2)c2ccccc2)cc1	-20.5	-13.0	40.5*	15.4	-7.7	-4.6	x	APJ ag conf=29.6
CN1/C(=C\C=C2C(=O)NC(=O)NC2=O)C(C)(C)c2ccccc21	22.1	-2.4	-1.8	10.0	-0.3	11.7	x
Cn1cccc1CNCCc1ccc(F)cc1	-0.2	7.7	-1.0	-6.8	-3.3	7.4	x
Cc1ccc(CNCCc2ccc(F)cc2)s1	11.6	0.7	-4.7	12.0	0.6	-1.4	x
CCCCCCCCn1sccc1=O	25.6	99.3*	-4.2	104.8*	61.4*	12.1	x	CXCR6 antag conf=104.6*
CCOC(=O)C1(c2ccccc2)CCN(CCC(=O)Nc2ccc(C(=O)OC)cc2)CC1	9.6	1.8	-2.4	14.4	13.1	-10.8	x
CC(=O)OC1CC2OC3C=C(C)CCC3(C)C1(C)C21CO1 (stereo not drawn)	x	3.3	x	x	26.9	3.4	x
CNc1cc(Cl)c2nonc2c1[N+](=O)[O-]	x	100.0*	x	98.2*	80.3*	-9.1	x	CXCR6 antag conf=103.3*
Cn1c(O)c(C2=NNC(c3ccc(Cl)cc3)C2)c(=O)n(C)c1=O (stereo not drawn)	13.5	34.5*	-3.5	55.8*	-5.7	-14.5	x	CXCR6 antag conf=112.3*
CCOC(=O)c1c(NS(=O)(=O)c2ccccc2)n(CCCOC)c2nc3ccccc3nc12	50.5*	17.5	-7.4	60.5*	7.6	7.1	9.3
Cc1cc([N+](=O)[O-])c(Cl)cc1NC(=O)C(C)C	3.6	-2.9	-3.4	2.4	-5.7	0.7	x
CCOC(=O)[C@]12Cc3cc(Cl)ccc3[C@H]1N(C1CCCCC1)C(=O)c1cc(OC)ccc12	x	42.3*	x	x	76.6*	1.8	x	CXCR6 antag conf=46.7*
CC(C)CCn1c(N)c(C(=O)NCc2cccs2)c2nc3ccccc3nc21	55.4*	0.6	-12.5	-10.4	16.1	8.6	-3.0

Assay outcomes as filed in PubChem.
